Converted amounts (≈) assume the structure as drawn.
Experiments:
[1] = tested on: Pichia kudriavzevii; assay: Antifungal activity against azole-susceptible Candida krusei ATCC 6258 assessed as reduction in fungal growth incubated for 48 hrs by broth microdilution method; assay type: functional; settings: ATCC 6258, 48 h
Outline: (§1)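 CLSI broth microdilution in RPMI 1640 with MOPS at pH 7.0. Inoculum taken from 24-h Sabouraud subcultures, final 0.5-2.5×10^3 cfu/ml. Compounds in DMSO, twofold series 1024-0.125 µg/ml final. Incubated 48 h at 35 °C. MIC is the lowest concentration giving complete inhibition of visible growth. Fluconazole served as the reference.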

[2] = tested on: Candida parapsilosis; assay: Antifungal activity against azole-susceptible Candida parapsilosis ATCC 90018 assessed as reduction in fungal growth incubated for 48 hrs by broth microdilution method; assay type: functional; settings: Lodderomyces parapsilosis, ATCC 90018, 48 h; outline: as §1
[3] = tested on: Candida albicans; assay: Antifungal activity against azole-susceptible Candida albicans ATCC 90028 assessed as reduction in fungal growth incubated for 48 hrs by broth microdilution method; assay type: functional; settings: ATCC 90028, 48 h; outline: as §1
[4] = tested on: Candida tropicalis; assay: Antifungal activity against azole-resistant Candida tropicalis assessed as reduction in fungal growth incubated for 48 hrs by broth microdilution method; assay type: functional
Outline: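 CLSI broth microdilution in RPMI 1640 (glutamine, no bicarbonate) buffered to pH 7.0 with MOPS. Azole-resistant clinical C. tropicalis isolate, stored at -80 °C in glycerol, subcultured twice on Sabouraud dextrose agar. Inoculum from 24-h subcultures, final 0.5 to 2.5×10^3 cfu/ml. Compounds in DMSO, twofold final 1024–0.125 µg/ml. Incubated 35 °C, 48 h. MIC = lowest concentration fully inhibiting visible growth.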

[5] = tested on: Candida albicans; assay: Antifungal activity against Candida albicans by broth dilution assay; assay type: functional; outline: as §1
[6] = tested on: Candida albicans; assay: Disruption of Candida albicans SC5314 pre-formed mature biofilm assessed as reduction in biofilm biomass incubated for 24 hrs by spectrophotometry; assay type: functional
Outline: (§2)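 C. albicans SC5314 biofilms grown on a 96-peg lid (Calgary device, MBEC protocol) from 10^6 cfu/ml inoculum for 24 h at 37 °C. Pegs rinsed in 0.9% saline, then challenged 24 h at 35 °C with twofold dilutions, 512-0.5 µg/ml. MBIC: no well turbidity by visual inspection. MBEC: pegs sonicated into RPMI/2% glucose, regrowth overnight, OD 550 nm plus visual turbidity.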

[7] = tested on: Candida albicans; assay: Antibiofilm activity against Candida albicans SC5314 assessed as inhibition of biofilm formation by turbidity based visual inspection method; assay type: functional; outline: as §2
[8] = tested on: U-937; assay: Cytotoxicity against human U937 cells assessed as cell viability at 0.125 to 32 ug/ml incubated for 24 to 48 hrs by MTT assay; assay type: cell-based
Outline: (§3)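 MTT assay on U937 monocytic cells, 4×10³ cells/well, in RPMI-1640 with 10% FBS. Eight concentrations, 0.125-32 µg/ml, DMSO ≤0.32% v/v, each in triplicate. Exposure 24 or 48 h at 37 °C, 5% CO₂, then MTT for 4 h. Formazan dissolved in SDS/DMF, absorbance read at 570 nm. Viability calculated relative to untreated cells.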

[9] = Cytotoxicity against human U937 cells assessed as cell viability at >= 8 ug/ml incubated for 24 to 48 hrs by MTT assay; assay type: cell-based, U-937; settings: read-out: Activity; outline: as §3

Compound | MIC [1] [µg/mL] | MIC [2] [µg/mL] | MIC [3] [µg/mL] | MIC [4] [µg/mL] | MIC [5] [µg/mL] | MBEC [6] [µg/mL] | MBIC [7] [µg/mL] | Activity [8] | viability [9] [%]
CC(C)c1ccc(C(=O)O/N=C(\Cn2ccnc2)c2ccc(Cl)cc2Cl)cc1.Cl | 32 | 16 | 16 | – | – | – | – | – | –
CCc1ccc(C(=O)OC(Cn2ccnc2)c2ccc(Cl)cc2Cl)cc1.Cl (racemic) | 256 | 256 | 256 | – | – | – | – | – | –
Cl.O=C(O/N=C(\Cn1ccnc1)c1ccc(Cl)cc1Cl)c1ccc(-c2ccc(-c3ccccc3)cc2)cc1 | 256 | 128 | 128 | – | – | – | – | – | –
OC(Cn1cncn1)(Cn1cncn1)c1ccc(F)cc1F [FLUCONAZOLE] | 32 (≈ 104 µM) | 0.5 (≈ 1.63 µM) | 0.5 (≈ 1.63 µM) | 512 (≈ 1670 µM) | – | – | – | – | –
CC(C)(C)c1ccc(C(=O)OC(Cn2ccnc2)c2ccc(Cl)cc2Cl)cc1.Cl (racemic) | 256 | 128 | 128 | – | 10 | – | – | – | –
Cl.O=C(CCC(=O)c1ccccc1)OC(Cn1ccnc1)c1ccc(Cl)cc1Cl (racemic) | 32 | 8 | 16 | – | – | – | – | – | –
Cl.O=C(OC(Cn1ccnc1)c1ccc(Cl)cc1Cl)c1ccc(Cl)cc1Cl (racemic) | 256 | 128 | 128 | – | 300 | – | – | – | –
Cc1ccc(C(=O)O/N=C(\Cn2ccnc2)c2ccc(Cl)cc2Cl)cc1 | 256 (≈ 659 µM) | 256 (≈ 659 µM) | 128 (≈ 330 µM) | – | – | – | – | – | –
O=C(O/N=C(\Cn1ccnc1)c1ccc(Cl)cc1Cl)c1ccccc1 | 32 (≈ 85.5 µM) | 32 (≈ 85.5 µM) | 32 (≈ 85.5 µM) | – | – | – | – | – | –
CSc1ccc(C(=O)O/N=C(\Cn2ccnc2)c2ccc(Cl)cc2Cl)cc1.Cl | 64 | 2 | 2 | 16 | – | 256 | 2 | – | –
CCc1ccc(C(=O)O/N=C(\Cn2ccnc2)c2ccc(Cl)cc2Cl)cc1.Cl | 256 | 128 | 128 | 8 | – | – | – | – | –
O=C(/C=C/c1ccccc1)O/N=C(\Cn1ccnc1)c1ccc(Cl)cc1Cl | 4 (≈ 9.99 µM) | 2 (≈ 5 µM) | 2 (≈ 5 µM) | 64 (≈ 160 µM) | – | 512 | 128 | – | –
O=C(O/N=C(\Cn1ccnc1)c1ccc(Cl)cc1Cl)C1CCCCC1 | 64 (≈ 168 µM) | 64 (≈ 168 µM) | 64 (≈ 168 µM) | – | – | – | – | – | –
Cl.O=C(OC(Cn1ccnc1)c1ccc(Cl)cc1Cl)C1CCCC1 (racemic) | 16 | 2 | 1 | 8 | – | >1024 | 32 | – | –
Cl.O=C(O/N=C(\Cn1ccnc1)c1ccc(Cl)cc1Cl)c1ccc2ccccc2n1 | 256 | 256 | 128 | – | – | – | – | – | –
O=C(Cn1ccnc1)c1ccc(Cl)cc1Cl | 256 (≈ 1000 µM) | 32 (≈ 125 µM) | 128 (≈ 502 µM) | – | – | – | – | – | –
Cl.O=C(OC(Cn1ccnc1)c1ccc(Cl)cc1Cl)C1CCCCC1 (racemic) | 32 | 4 | 8 | 16 | – | – | – | – | –
Cl.O=C(OC(Cn1ccnc1)c1ccc(Cl)cc1Cl)c1ccc(C(F)(F)F)cc1 (racemic) | 256 | 256 | 256 | – | – | – | – | – | –
Cl.O=C(OC(Cn1ccnc1)c1ccc(Cl)cc1Cl)c1ccc([N+](=O)[O-])cc1 (racemic) | 32 | 4 | 8 | 8 | > 300 | – | – | – | –
CC(C)(C)OC(=O)NCCCC(=O)OC(Cn1ccnc1)c1ccc(Cl)cc1Cl.Cl (racemic) | 128 | 16 | 8 | – | – | – | – | – | –
Cl.O=C(CCCc1ccccc1)OC(Cn1ccnc1)c1ccc(Cl)cc1Cl (racemic) | 8 | 2 | 2 | 32 | – | 64 | 0.5 | – | –
C[C@@H]1[C@H](O)[C@@H](C)/C=C/C=C/C=C/C=C/C=C/C=C/C=C/[C@H](O[C@@H]2O[C@H](C)[C@@H](O)[C@H](N)[C@@H]2O)C[C@@H]2O[C@](O)(C[C@@H](O)C[C@@H](O)[C@H](O)CC[C@@H](O)C[C@@H](O)CC(=O)O[C@H]1C)C[C@H](O)[C@H]2C(=O)O [AMPHOTERICIN B] | – | – | – | – | – | 256 | 4 | – | –

Compound | MIC [1] [µg/mL] | MIC [2] [µg/mL] | MIC [3] [µg/mL] | MIC [4] [µg/mL] | MIC [5] [µg/mL] | MBEC [6] [µg/mL] | MBIC [7] [µg/mL] | Activity [8] | viability [9] [%]
Cl.O=C(O/N=C(\Cn1ccnc1)c1ccc(Cl)cc1Cl)c1ccc2ccccc2c1 | 256 | 256 | 256 | – | – | – | – | – | –
Cl.O=C(O/N=C(\Cn1ccnc1)c1ccc(Cl)cc1Cl)c1ccc(Cl)cc1Cl | 64 | 64 | 64 | – | – | – | – | – | –
Cl.O=C(O/N=C(\Cn1ccnc1)c1ccc(Cl)cc1Cl)c1ccc(Cl)cc1 | 64 | 32 | 32 | – | – | – | – | – | –
OC(Cn1ccnc1)c1ccc(Cl)cc1Cl (stereo not given) | 128 (≈ 498 µM) | 4 (≈ 15.6 µM) | 8 (≈ 31.1 µM) | 256 (≈ 996 µM) | – | – | – | – | –
CC(C)c1ccc(C(=O)OC(Cn2ccnc2)c2ccc(Cl)cc2Cl)cc1.Cl (racemic) | 128 | 128 | 256 | – | – | – | – | – | –
Cl.O=C(OC(Cn1ccnc1)c1ccc(Cl)cc1Cl)c1cc2ccccc2[nH]1 (racemic) | 0.5 | 0.25 | 0.125 | 1 | – | 128 | 2 | Non-Toxic | –
Cl.O=C(O/N=C(\Cn1ccnc1)c1ccc(Cl)cc1Cl)c1cc2ccccc2[nH]1 | 256 | 128 | 128 | 256 | – | – | – | – | –
O=C(OC(Cn1ccnc1)c1ccc(Cl)cc1Cl)c1ccc(-c2ccc(-c3ccccc3)cc2)cc1 (racemic) | 256 (≈ 499 µM) | 256 (≈ 499 µM) | 256 (≈ 499 µM) | – | – | – | – | – | –
N#Cc1ccc(C(=O)O/N=C(\Cn2ccnc2)c2ccc(Cl)cc2Cl)cc1 | 64 (≈ 160 µM) | 64 (≈ 160 µM) | 128 (≈ 321 µM) | – | – | – | – | – | –
Cl.O=C(OC(Cn1ccnc1)c1ccc(Cl)cc1Cl)c1ccc(-c2ccccc2)cc1 (racemic) | 1 | 0.25 | 0.25 | 512 | – | 256 | 2 | – | < 80
Cl.O=C(OC(Cn1ccnc1)c1ccc(Cl)cc1Cl)c1ccc(N2CCOCC2)cc1 (racemic) | 256 | 32 | 16 | – | – | – | – | – | –
COc1ccc(C(=O)OC(Cn2ccnc2)c2ccc(Cl)cc2Cl)cc1.Cl (racemic) | 16 | 1 | 2 | 4 | – | 256 | 1 | – | –
Cl.O=C(/C=C/c1ccccc1)OC(Cn1ccnc1)c1ccc(Cl)cc1Cl (racemic) | 1 | 1 | 0.5 | 4 | – | 64 | 0.5 | Non-Toxic | –
Cl.O=C(O/N=C(\Cn1ccnc1)c1ccc(Cl)cc1Cl)c1ccc([N+](=O)[O-])cc1 | 64 | 16 | 64 | – | – | – | – | – | –
COc1ccc(C(=O)O/N=C(\Cn2ccnc2)c2ccc(Cl)cc2Cl)cc1 | 1 (≈ 2.47 µM) | 1 (≈ 2.47 µM) | 0.5 (≈ 1.24 µM) | 64 (≈ 158 µM) | – | 512 | 2 | Non-Toxic | –
Cl.O=C(OC(Cn1ccnc1)c1ccc(Cl)cc1Cl)c1ccc2ccccc2c1 (racemic) | 2 | 1 | 1 | 1 | – | 256 | 0.5 | Non-Toxic | –
CC(C)(C)c1ccc(C(=O)O/N=C(\Cn2ccnc2)c2ccc(Cl)cc2Cl)cc1 | 4 (≈ 9.3 µM) | 4 (≈ 9.3 µM) | 4 (≈ 9.3 µM) | 64 (≈ 149 µM) | – | 256 | 128 | – | –
CSc1ccc(C(=O)OC(Cn2ccnc2)c2ccc(Cl)cc2Cl)cc1.Cl (racemic) | 28 | 16 | 8 | – | – | – | – | – | –
O/N=C(\Cn1ccnc1)c1ccc(Cl)cc1Cl | 256 (≈ 948 µM) | 32 (≈ 118 µM) | 32 (≈ 118 µM) | – | – | – | – | – | –
O=C(O/N=C(\Cn1ccnc1)c1ccc(Cl)cc1Cl)c1ccc(-c2ccccc2)cc1 | 1 (≈ 2.22 µM) | 1 (≈ 2.22 µM) | 1 (≈ 2.22 µM) | 256 (≈ 568 µM) | – | 256 | 16 | Non-Toxic | –
Cl.N#Cc1ccc(C(=O)OC(Cn2ccnc2)c2ccc(Cl)cc2Cl)cc1 (racemic) | 64 | 4 | 8 | 16 | – | – | – | – | –
